Laboratory results published in ChEMBL document CHEMBL1134091, “Aromatic inhibitors of dehydroquinate synthase: synthesis, evaluation and implications for gallic acid biosynthesis” (Bioorg Med Chem Lett, 2001).

What was measured:
[1] = molecular target: T1, 3-dehydroquinate synthase (Escherichia coli K-12, UniProt P07639); assay: Inhibition constant for binding to Co2+ form of 3-dehydroquinate synthase (DHQ) purified from Escherichia coli
T1 sequence (P07639 whole entry): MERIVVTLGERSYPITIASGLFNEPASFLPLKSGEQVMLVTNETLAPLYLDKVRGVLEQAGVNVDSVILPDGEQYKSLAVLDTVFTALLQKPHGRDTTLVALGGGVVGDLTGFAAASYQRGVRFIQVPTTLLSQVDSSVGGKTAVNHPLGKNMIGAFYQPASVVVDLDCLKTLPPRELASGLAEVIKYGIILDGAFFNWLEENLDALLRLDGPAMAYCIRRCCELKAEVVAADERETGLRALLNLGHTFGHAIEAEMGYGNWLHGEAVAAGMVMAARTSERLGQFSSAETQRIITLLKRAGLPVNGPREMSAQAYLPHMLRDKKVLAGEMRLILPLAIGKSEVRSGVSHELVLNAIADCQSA
Outline: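 E. coli DHQ synthase, Co2+ form, purified with […] in all buffers from lysis onward. Assayed at rt in 50 mM MOPS pH 7.5 with […], 10 mM NAD+, 1 unit dehydroquinase, varied DAHP and inhibitor; 0.024 units enzyme added last. A234 increase followed. Ki from Dixon plots, or as half the I50 x-intercept at DAHP = Km ([…]).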

[2] = molecular target: T1, 3-dehydroquinate synthase; assay: Inhibition constant for binding to Zn2+ form of 3-dehydroquinate synthase (DHQ) purified from Escherichia coli
Outline: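 E. coli DHQ synthase, Zn2+ form, purified with 75 mM ZnSO4 replacing CoCl2 in all buffers. Assayed at rt in 50 mM MOPS pH 7.5 with […] mM NAD+, 1 unit dehydroquinase, varied DAHP and inhibitor; 0.024 units enzyme added last. A234 increase followed. Ki from Dixon plots, or as half the I50 x-intercept at DAHP = Km ([…]).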

[3] = substrate: Oc1ccccc1O; assay: Kinetics expressed as Michaelis-Menten constant against Zn2+ form of 3-dehydroquinate synthase purified from Escherichia coli
Outline: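 Zn2+-form enzyme from E. coli, purified with ZnSO4 replacing CoCl2 in every buffer from cell lysis onward. Coupled assay in 50 mM MOPS pH 7.5 with ZnSO4, NAD+, dehydroquinase (1 unit) and varying DAHP substrate. Equilibrated at rt, then started with 0.024 units synthase. Absorbance increase at 234 nm monitored. Initial rates from linear least-squares fits.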

[4] = substrate: Oc1ccccc1O; assay: Kinetics expressed as Michaelis-Menten constant against Co2+ form of 3-dehydroquinate synthase purified from Escherichia coli
Outline: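 Co2+-form enzyme from E. coli, with CoCl2 in all buffers from lysis through purification. Coupled assay in 50 mM MOPS pH 7.5 with CoCl2, NAD+, dehydroquinase (1 unit) and varying DAHP substrate. Equilibrated at rt, then started with 0.024 units synthase. Absorbance rise at 234 nm followed over time. Initial rates taken from linear least-squares fits of progress curves.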

Row | Molecule | Ki [1] [µM] | Ki [2] [µM] | Km [3] [µM] | Km [4] [µM]
1 | Oc1ccccc1O [CATECHOL] | 880 | 630 |  | 
2 | O=C(O)c1cc(O)c(O)c(CP(=O)(O)O)c1 | 21 | 0.35 |  | 
3 | O=C(O)c1ccc(O)c(O)c1 [PROTOCATECHUIC ACID] | 44 | 65 |  | 
4 | O=P(O)(O)CCc1cccc(O)c1O | 200 | 90 |  | 
5 | O=C(O)c1cc(O)c(O)c(CCP(=O)(O)O)c1 | 5 | 1.7 |  | 
6 | 3-dehydroquinate synthase (Escherichia coli K-12), P07639 (protein) MERIVVTLGERSYPITIASGLFNEPASFLPLKSGEQVMLVTNETLAPLYLDKVRGVLEQAGVNVDSVILPDGEQYKSLAVLDTVFTALLQKPHGRDTTLVALGGGVVGDLTGFAAASYQRGVRFIQVPTTLLSQVDSSVGGKTAVNHPLGKNMIGAFYQPASVVVDLDCLKTLPPRELASGLAEVIKYGIILDGAFFNWLEENLDALLRLDGPAMAYCIRRCCELKAEVVAADERETGLRALLNLGHTFGHAIEAEMGYGNWLHGEAVAAGMVMAARTSERLGQFSSAETQRIITLLKRAGLPVNGPREMSAQAYLPHMLRDKKVLAGEMRLILPLAIGKSEVRSGVSHELVLNAIADCQSA |  |  | 16 | 18
